Most compounds without a hit are left out; they make up all but 1% or so of the library.
FXIa inh 1536: inhibitors of human coagulation factor XIa | purified FXIa, Boc-Glu-Ala-Arg-AMC fluorogenic substrate | inhibition, % at 5 µM | 220,000 compounds, 0.14% hits;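 active = inhibition of at least 40%; inactive = inhibition below 40%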;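 also: fluorescence of freed AMC excited at 355 nm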
KLK5 inh: blocks human kallikrein 5 protease activity | Q9Y337 | recombinant hK5, fluorogenic AMC substrate cleavage | inhibition, % at 5 µM | 210,000 compounds, 0.59% hits;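 active = inhibition of 40% or more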
Target sequence (Q9Y337 67-293 limits assumed): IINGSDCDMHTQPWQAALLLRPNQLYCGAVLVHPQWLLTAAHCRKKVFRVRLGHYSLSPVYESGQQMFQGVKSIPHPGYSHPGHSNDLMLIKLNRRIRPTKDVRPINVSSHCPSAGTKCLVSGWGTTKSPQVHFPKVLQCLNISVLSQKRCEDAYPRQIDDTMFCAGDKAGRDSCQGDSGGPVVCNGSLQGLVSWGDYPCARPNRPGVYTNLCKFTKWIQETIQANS
FXIIa inh: inhibitors of human coagulation factor XIIa | inhibition, % at 5 µM | purified FXIIa, Boc-QGR-AMC fluorogenic substrate, 2 h | 220,000 compounds, 0.3% hits | P00748; in the data active = inhibition above about 40%
Thrombin inh: blocks human thrombin protease activity | alpha-thrombin, Boc-VPR-AMC fluorogenic substrate cleavage | inhibition, % at 5 µM | 220,000 compounds, 0.26% hits;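 active = inhibition at or above 40%; inactive = inhibition below 40%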
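Material: human alpha-thrombin protein; Also added: Boc-VPR-AMC substrate, 15 µM final; Timing: enzyme reaction carried out at room temperature; Signal: fluorescence, ex 355 nm, em 460 nm; Measure: % inhibition of thrombin; Controls: enzyme without compound as high, wells lacking enzyme as low.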
A number is an active result; i = inactive; nt = not tested or not shown.

SMILES	FXIa inh 1536	KLK5 inh	FXIIa inh	Thrombin inh
Cc1ccc(C)c(Oc2coc3cc(OCC(=O)Nc4ccccc4C(C)C)ccc3c2=O)c1	i	i	i	i
COc1ccc(C(=O)Nc2cccc(NC(C)=O)c2)cc1OC	i	i	i	i
CCOC(=O)Cc1csc(NC(=O)c2sc3nc4cc(C)ccc4cc3c2N)n1	i	i	i	i
CCOC(=O)Cc1csc(NC(=O)COc2cc(C)cc(C)c2)n1	i	i	i	i
O=c1c2c3c(sc2n(CCN2CCOCC2)c(=O)n1Cc1ccco1)CCCCC3	i	i	i	i
CCOC(=O)c1[nH]ncc1CN1CCCC(C(=O)c2ccc(C(C)(C)C)cc2)C1 (stereo not given)	i	i	i	i
N#CCCCSC1=C(C#N)C(c2ccccc2Cl)CC(=O)N1 (stereo not given)	i	i	i	i
CCOc1ccc(NC(=O)CSC2=NCCN2)cc1	i	47	i	i
NC(=O)c1c(NC(=O)Cn2nc(C(=O)O)c3ccccc3c2=O)sc2c1CCCC2	i	i	i	99
O=C(Cn1cncc1-c1ccc([N+](=O)[O-])cc1)Nc1ccccc1F	i	i	i	i
O=C(Nc1ccc(Br)cn1)c1cccc2c1-c1ccccc1C2=O	i	i	i	i
CC(C)N(CCCNC(=O)CC1Oc2ccccc2NC1=O)Cc1ccccc1 (stereo not given)	i	55.4	i	i
CCN(CC)S(=O)(=O)c1cccc(NC(=O)/C=C/c2cccc([N+](=O)[O-])c2)c1	i	67	i	95
C/C(=N\NC(=O)CCn1nnc2ccccc21)c1cccs1	i	i	43	i
COc1ccc(-c2[nH]ncc2C2N=C(N)Nc3nc4ccccc4n32)cc1 (stereo not given)	47	i	i	i
Cc1ccc(/C=N\Nc2nc3ccc(Cl)cc3[nH]2)o1	i	i	52	i
C#CCOc1nc(Nc2cccc([N+](=O)[O-])c2)nc(OCC#C)n1	i	i	41	i
CCN(Cc1ccccc1)c1ccc(/C=N/NC(=O)c2cccc(S(=O)(=O)N3CCOCC3)c2)cc1	i	56	i	i
CCOC(=O)Cc1csc(NC(=O)c2sc3nc4ccc(CC)cc4cc3c2N)n1	43	91	i	i
CN(c1ccccc1)S(=O)(=O)c1cccc(NC(=O)c2ccc3ncsc3c2)c1	i	i	i	i
CN(C)c1cccc(C(=O)n2cc(C(=O)c3cc(F)ccc3O)cn2)c1	i	i	41	i
NC(=S)NC(=O)/C=C/c1ccccc1	i	i	i	i
CCOC(=O)c1c(-c2ccccc2)csc1NC(=O)c1cc(S(=O)(=O)N2CCOCC2)ccc1C	i	i	i	i
COc1cccc(-n2cnc3sc(C)cc3c2=O)c1	i	i	i	i
CC1CCCCN1Cc1c(O)ccc2c(=O)c(-c3nc4ccccc4s3)c(N)oc12 (stereo not given)	i	i	i	i
SMILES	FXIa inh 1536	KLK5 inh	FXIIa inh	Thrombin inh
COc1cccc(CNc2nc3ccc(C)cc3n3cnnc23)c1	i	i	i	i
CCC1(C)SC(N)=NN1C(C)=O (stereo not given)	i	i	i	i
CN(Cc1ccon1)C(=O)CC1C(=O)NCCN1CC1CCCCC1 (stereo not given)	60	i	i	i
COc1cccc(C(=O)N2CCSC2=S)c1	i	48	i	i
COc1ccc(CNC(=S)Nc2ccccc2-c2ccccc2)cc1	i	i	i	i
O=C(NC1=NN(c2ccccc2)CC1)Nc1ccccc1F	i	i	i	i
O=C(Oc1ccc(=O)n(-c2ccccc2)n1)c1ccc(Cl)cc1	51	i	i	i
COc1cccc(Nc2ccc(Nc3cccc(OC)c3)nn2)c1	i	53.2	i	i
O=C(Nc1ccccc1N1CCOCC1)c1ccc2nc[nH]c2c1	i	i	i	56
CCN(CC)S(=O)(=O)c1cccc(C(=O)NC(C)C(c2cccs2)N2CCCC2)c1 (stereo not given)	i	i	i	i
CCOc1cc(/C=N/Nc2nc(-c3cccs3)c(NC(C)=O)s2)ccc1O	i	i	i	i
COc1cc(/C=C(/C#N)C(=O)c2c(C)[nH]c3ccccc23)ccc1OCC#N	i	42	i	i
NNC(=O)CN1C(=O)Nc2ccc(Br)cc2C1c1ccccc1 (stereo not given)	i	42	i	55
O=C(N/N=C/c1ccccc1C(=O)O)c1ccccc1Br	62	60	i	i
O=C(N/C(=C\c1ccc(-c2ccccc2)o1)C(=O)N1CCOCC1)c1ccccc1	i	i	i	i
Cc1ccc(C2=NN(S(=O)(=O)c3ccccc3)C(c3ccccc3O)C2)cc1 (stereo not given)	i	i	103	i
Cc1cc(/C=N/NC(=O)c2ccc(O)cc2)c(C)n1CC(C)C	i	i	i	i
Cc1ccsc1C(=O)NCCC(c1ccccc1)c1ccccc1	i	i	48	i
CCc1ccc(NC(=S)N(Cc2cccc(Br)c2)CC2CCC(C(=O)O)CC2)cc1 (stereo not given)	i	65	i	i
COc1cc(OC)cc(-c2nc3ccccc3c(=O)n2OC(=O)c2ccc(C)c(C)c2)c1	i	i	i	i
CCc1ccc(/C=C2/C(=O)N(c3ccccc3)C(=S)N2CC(=O)OC)s1	i	i	i	i
Cc1ccc2nc(NC(=O)CSCC(=O)OCC(=O)c3ccc(Br)cc3)sc2c1	i	i	i	92
Cc1cc(C)c(NC(=O)c2ccoc2C)c(C)c1	i	61	i	i
Cc1ccc(C)c(S(=O)(=O)Nc2ccc(C(=O)NCCc3ccccn3)cc2)c1	i	i	i	i
Fc1ccccc1-c1ccc(/C=N/Nc2nc3ccccc3[nH]2)o1	i	i	i	i
SMILES	FXIa inh 1536	KLK5 inh	FXIIa inh	Thrombin inh
O=C(Oc1ccc(=O)n(-c2ccccc2)n1)c1cccc(Cl)c1	68	i	i	i
COc1cccc(Nc2nc3ccccc3n3cnnc23)c1	i	64.0	i	i
O=C(Nc1ncnc2sc3c(c12)CCCCC3)c1ccc(F)cc1	i	i	47	i
CCOc1ccc(C(=O)CC(=O)C(=O)NCCc2ccc(OC)c(OC)c2)cc1	i	i	i	i
CCCCNC(=O)Cn1cnc2ccc(S(=O)(=O)N3CCC(C)CC3)cc2c1=O	i	nt	i	i
CCn1c(C(=O)Nc2ccsc2C(=O)OC)cc2sc(Cl)cc21	i	46	i	i
COc1cccc(Nc2ccccc2C(=O)O)c1	i	i	i	i
CCOC(=O)c1sc2ncn(/N=C/c3ccc(O)cc3)c(=O)c2c1C	49	i	i	i
O=C(CCn1ccnc1)Nc1ccc2ccccc2c1	i	i	i	i
CCOc1cccc2c1OC1(C)CC2NC(=O)N1Cc1ccccc1 (stereo not given)	62	i	i	i
CCN1CCN(c2cc(C(C)C)nc3c(-c4ccccc4)c(C)nn23)CC1	i	i	i	i
CC(Sc1nnc(-c2cc3ccccc3o2)n1-c1ccccc1)C(=O)O (stereo not given)	i	i	i	47
Cc1cc(=O)[nH]n(CCO)c1=O	i	i	i	i
O=C(CS)Nc1ccc2ccccc2c1	i	i	i	i

Compound activity from PubChem BioAssay.
